MrgX1 PAM: allosterically activates human MrgX1 receptor signaling | Q96LB2 | MrgX1-HEK293, Fluo-4 calcium flux, FDSS; active compounds read high | B-score at 10 µM | 0.63% of 310,000 active | AID 588675;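 active means plate-corrected calcium response at least 3 library SD above typical, normal starting fluorescence, not activating the receptor alone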;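 further: compound read alongside a low EC10 to EC30 dose of BAM8-22 agonist; peak minus trough fluorescence over baseline measured at the second addition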
Target sequence (Q96LB2 whole entry, looked up): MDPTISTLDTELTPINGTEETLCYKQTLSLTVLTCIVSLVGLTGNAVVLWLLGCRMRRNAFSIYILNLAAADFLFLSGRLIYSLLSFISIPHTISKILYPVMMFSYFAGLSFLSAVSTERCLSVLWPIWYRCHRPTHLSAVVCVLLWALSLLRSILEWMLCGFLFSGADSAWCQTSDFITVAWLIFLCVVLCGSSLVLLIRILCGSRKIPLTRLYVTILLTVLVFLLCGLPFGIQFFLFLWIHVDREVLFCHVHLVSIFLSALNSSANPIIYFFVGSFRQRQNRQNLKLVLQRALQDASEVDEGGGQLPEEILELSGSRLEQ
MrgX1 antag: human MrgX1 receptor antagonism, primary screen | 1.3% of 310,000 active | B-score at 10 µM | AID 588676 | MRGX1-HEK293 calcium flux, Fluo-4, BAM8-22 antagonism; active compounds read low;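 active means calcium-response B-score plate-corrected more than 3 library SD below zero, starting fluorescence within 5 deviations, no agonist response on first addition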;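 further: peak minus trough fluorescence over baseline after final BAM8-22 challenge near maximal dose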
MrgX1 agonist: activates human MrgX1 receptor signaling | MrgX1-HEK293 cells, Fluo-4 calcium fluorescence, agonist mode; active compounds read high | 0.44% of 310,000 active | Q96LB2 | B-score at 10 µM | AID 588627;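 active means calcium response B-score plate-corrected fluorescence ratio at least 3 library SD, with starting fluorescence B-score inside 5 SD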
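Test system: Stable human MrgX1 HEK293 cell line | Schedule: Overnight plating before 1 h dye loading | Read-out basis: Baseline-normalised fluorescence change ratio, B-scored | Detection: Kinetic calcium dye fluorescence, Fluo-4 NW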
RGS4 pot: potentiators or activators of RGS4 | B-score at 10 µM | 0.92% of 310,000 active | HEK293 M3R/inducible RGS4, carbachol calcium flux Fluo4; active compounds read low;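 active means B-score of the integrated calcium signal more than 4 SD below the library mean, with starting fluorescence not abnormally high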;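 further: negative B-score means reduced calcium response which marks RGS4 activation or potentiation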
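test system = M3R-expressing HEK293 line, RGS4 induced by doxycycline | probe or stimulus = carbachol at ECmax as muscarinic agonist stimulus | timing = dye loading 30 min 37 °C, buffer rest 30 min RT | signal = calcium dye Fluo4 fluorescence | evaluation = B score from integrated fluorescence ratio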
RGS4 inh: human RGS4 inhibition. B-score at 10 µM. HEK293 M3R/RGS4 inducible, Fluo-4 calcium flux; active compounds read high; triggered by carbachol at its EC20. P49798. AID 463165. 0.45% of 310,000 active;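 active means B-score, a plate-corrected calcium signal, over three deviations above library mean, with baseline fluorescence within five deviations of library mean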;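 further: RGS4 expression induced by doxycycline in cells with stable M3 receptor; B-score is computed from the integrated fluorescence ratio over baseline after carbachol; higher B-score means a larger calcium signal and so more RGS4 inhibition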
Target sequence (P49798 whole entry, looked up): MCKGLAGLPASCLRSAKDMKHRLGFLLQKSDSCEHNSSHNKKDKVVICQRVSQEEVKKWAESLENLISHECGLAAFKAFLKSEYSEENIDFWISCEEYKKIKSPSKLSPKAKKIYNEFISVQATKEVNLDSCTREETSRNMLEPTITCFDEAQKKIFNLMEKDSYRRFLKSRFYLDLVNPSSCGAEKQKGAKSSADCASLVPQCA
MrgX1 allo conf: reconfirmed allosteric activator of human MrgX1 receptor; shares compounds with MrgX1 PAM; MrgX1-HEK293, Fluo-4 calcium fluorescence, FDSS; activation (ratio percentage), % at 10 µM; 13% of 1,200 active;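 active means ratio at least 3 SD above the weak peptide control, stable starting fluorescence, no direct agonism earlier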;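 further: compound followed by low BAM8-22 agonist challenge near EC20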
HEK293 Ca flux: activity in parental HEK293 cells lacking MrgX1. shares compounds with MrgX1 antag. Fluo-4 calcium fluorescence, FDSS. fluorescence ratio F(max-min)/F0 at 10 µM. 2% of 4,000 active. AID 624111;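 active means duplicate-averaged calcium fluorescence ratio at least three times the standard deviation of buffer wells, a nonspecific response in parental cells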
HEK293 Ca counter: activity in parental HEK293 cells without MrgX1. shares compounds with MrgX1 antag. parental HEK293 calcium flux, Fluo-4 fluorescence ratio; active compounds read high. fluorescence ratio F(max-min)/F0 at 10 µM. 0.4% of 4,000 active. AID 624114;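 active means calcium fluorescence ratio, averaged over duplicates, at least 3 SD of the buffer-well ratio, meaning a nonspecific response in receptor-free cells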;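 further: untransfected parental HEK293 lacking MrgX1 used as counterscreen for MrgX1 allosteric activators; fluorescence change taken during the second addition on a kinetic imager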
HEK293 Ca cntr2: activity in parental HEK293 cells lacking MrgX1 receptor; shares compounds with MrgX1 antag; Fluo-4 calcium fluorescence (FDSS); active compounds read high; fluorescence ratio F(max-min)/F0 at 10 µM; 8.7% of 4,000 active;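 active means calcium fluorescence ratio at least three times the spread of buffer wells, meaning a non-specific response in parental cells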
An asterisk follows results filed as active; i = inactive; / = no result shown. An excerpt weighted towards active compounds, which were near 3.5% of everything screened.

SMILES | MrgX1 PAM | MrgX1 antag | MrgX1 agonist | RGS4 pot | RGS4 inh | MrgX1 allo conf | HEK293 Ca flux | HEK293 Ca counter | HEK293 Ca cntr2
CCCn1c(SCC(=O)Nc2ccccc2Cl)n[nH]c1=O | 6.6* | i | i | i | i | i | i | i | i
CC1CCCC(NC(=O)Cn2cc3c(n2)CCCCC3)C1C (centres undefined) | 6.5* | i | i | i | i | i | i | i | i
CC(=O)Nc1sc(/C(C#N)=C\c2cccc(Cl)c2)nc1-c1ccc(C)cc1 | 20* | i | i | i | i | i | 0.065* | i | 59*
CSC1=NSC2=NC(=O)/C(=C\c3cccs3)C(=N)N12 | 27* | i | i | i | i | 15%* | i | i | i
O=C1NC(O)(c2ccccc2)Oc2ccccc21 (centres undefined) | i | i | i | i | i | / | / | / | /
Cc1ccc(-c2csc(NC(=O)c3cccc(C)c3)c2C(=O)O)cc1 | 6.6* | i | i | i | i | i | i | i | i
CC(C1CC1)N(Cc1ccccc1)C(=S)Nc1ccccc1Cl (centres undefined) | i | i | i | i | i | / | / | / | /
CCOC(=O)/C(C#N)=C/c1cc2cc(C)c(C)cc2nc1Cl | i | i | i | i | i | / | / | / | /
CCNc1nc(Oc2ccc(OC)cc2)cc(C(F)(F)F)n1 | 10* | i | i | i | i | i | i | i | i
CCOC(=O)c1c(S(=O)(=O)NCC(=O)Nc2ccc(F)cc2F)c(C)n(C)c1C | i | i | i | i | i | / | / | / | /
CN(Cc1ccccc1)C(NC(=O)c1ccco1)C(Cl)(Cl)Cl (centres undefined) | 6.6* | i | i | i | i | i | i | i | i
C/C(=C\C(=O)C(F)(F)F)Nc1ccc(C)cc1 | 7.7* | i | i | i | i | 13%* | i | i | i
COc1ccc(NCC(=O)Nc2ccc(Br)cc2F)c(OC)c1 | 9.2* | i | i | i | i | i | i | i | i
O=C(CCCn1c(=S)[nH]c2ccsc2c1=O)NCCc1ccccc1 | i | i | i | i | i | / | / | / | /
CCC(c1nnnn1Cc1ccco1)N(Cc1ccccc1OC)Cc1cc2cc(C)ccc2[nH]c1=O (centres undefined) | i | i | i | i | i | / | / | / | /
Cc1ccc(C)c(N2CCN(C(=O)C3CCN(c4nc(C)cc(C)n4)CC3)CC2)c1 | i | i | i | i | i | / | / | / | /
O=C(NC(=S)NC1CCCCC1)c1ccc(F)cc1 | 7* | i | i | i | i | i | i | i | i
Cc1nn(-c2ccccc2)c2c1C(c1ccc([N+](=O)[O-])cc1)C(C#N)=C(N)O2 (centres undefined) | i | i | i | i | i | / | / | / | /
CCOc1ccc(-c2[nH]ncc2-c2ccccc2)c(O)c1 | 13* | i | i | i | i | 17%* | i | i | i
O=C(COc1ccccc1Br)NC1CCCC1 | 7.3* | i | i | i | i | i | i | i | i
Cc1ccccc1N1CCN(C2CCCN(C(=O)c3cnsn3)C2)CC1 (centres undefined) | i | i | i | i | i | / | / | / | /
CSc1ccc(CN2CCCN(C)CC2)cc1 | i | i | i | i | i | / | / | / | /
COc1ccccc1-n1nnnc1SCC(=O)N(CC(C)C)C1CCS(=O)(=O)C1 (centres undefined) | i | i | i | i | i | / | / | / | /
Cc1nc(Oc2ccccc2)c2ccsc2n1 | 9.8* | i | i | i | i | 4.8%* | i | i | i
CCc1ccccc1NC(=O)c1cccc(NC(=O)/C=C/c2ccco2)c1 | i | i | i | i | i | / | / | / | /
SMILES | MrgX1 PAM | MrgX1 antag | MrgX1 agonist | RGS4 pot | RGS4 inh | MrgX1 allo conf | HEK293 Ca flux | HEK293 Ca counter | HEK293 Ca cntr2
O=C(Nc1cccc(-c2cn3ccccc3n2)c1)c1ccccc1 | 6.8* | i | i | i | i | 8.4%* | i | i | i
CC(C)c1ccc(NC(=O)C(c2ccccc2)N(Cc2ccco2)C(=O)CC2NC(=O)NC2=O)cc1 (centres undefined) | i | i | i | i | i | / | / | / | /
Cc1cc(NC(=O)c2cccc(S(=O)(=O)N3CC(c4ccccc4)CC3=O)c2)no1 (centres undefined) | 8.3* | i | i | i | i | i | i | i | i
COc1ccc2[nH]c(=O)c(CN(Cc3cccnc3)Cc3nnnn3CC3CCCO3)cc2c1 (centres undefined) | 26* | i | i | i | i | i | i | i | i
COc1ccc(OC)c(NC(=O)c2cc(-c3cc(C)c(C)cc3O)n[nH]2)c1 | i | i | i | i | i | / | / | / | /
COc1ccccc1CCC(=O)OCC(=O)Nc1c(C)nn(-c2ccccc2)c1C | i | i | i | i | i | / | / | / | /
C=C(C)COc1ccc(-c2[nH]ncc2-c2ccc(Br)cc2)c(O)c1 | 19* | i | i | i | i | 10%* | i | i | i
CCCn1c(-c2ccc(F)cc2)n[nH]c1=S | i | i | i | i | i | / | / | / | /
Nc1c2c(nc3ccc(Br)cc13)N(Cc1ccccc1)CC2 | 8.3* | i | i | i | i | i | i | i | i
Cc1cc(C)cc(NC(=S)N2CCC(NC(=O)C3CCCCC3)CC2)c1 | 8.6* | i | i | i | i | i | i | i | i
O=C1C2CC=C(Cl)CC2C(=O)N1CCCCCCN1C(=O)C2CC=C(Cl)CC2C1=O (centres undefined) | 6.5* | i | i | i | i | i | i | i | i
COC(=O)\C(C(C)=O)=C(/C=C/C=C/C=C/N(C)C)N(C)C | i | i | i | i | i | / | / | / | /
COc1ccc(NS(=O)(=O)c2cccc(C(=O)NC3CCC(O)CC3)c2)cc1 (centres undefined) | i | i | i | i | i | / | / | / | /
O=C(Nc1nc2n(n1)C(c1ccccc1)CC(c1ccc(Cl)cc1)N2)c1ccco1 (centres undefined) | 7.3* | i | i | i | i | i | i | i | i
COC(=O)c1ccccc1NC(=O)CN(CCc1ccccc1)S(C)(=O)=O | 9.5* | i | i | i | i | i | i | i | i
O=c1c(-c2ccccc2)[n+]([O-])c2ccccc2n1O | 21* | i | i | i | i | 12%* | i | i | i

From PubChem BioAssay
